{"source": "ChEMBL document CHEMBL4613292", "about": "“5,6-Dihydroxypyrimidine Scaffold to Target HIV-1 Nucleocapsid Protein” (ACS Med Chem Lett, 2020)", "key": {"[1]": {"assay": "Half life in human plasma at 3 uM by LC-MS/MS analysis", "format": "ADME, cell-free"}, "[2]": {"assay": "Volume of distribution at steady state in C57BL/6 mouse at 2 mg/kg, iv or 5 mg/kg, po administered as single dose measured up to 24 hrs by LC-MS/MS analysis", "format": "ADME, organism-based", "conditions": "in vivo, read-out: Vdss"}, "[3]": {"target": "T1, Cytochrome P450 1A2 (Homo sapiens, UniProt P05177)", "T1 sequence (P05177 whole entry)": "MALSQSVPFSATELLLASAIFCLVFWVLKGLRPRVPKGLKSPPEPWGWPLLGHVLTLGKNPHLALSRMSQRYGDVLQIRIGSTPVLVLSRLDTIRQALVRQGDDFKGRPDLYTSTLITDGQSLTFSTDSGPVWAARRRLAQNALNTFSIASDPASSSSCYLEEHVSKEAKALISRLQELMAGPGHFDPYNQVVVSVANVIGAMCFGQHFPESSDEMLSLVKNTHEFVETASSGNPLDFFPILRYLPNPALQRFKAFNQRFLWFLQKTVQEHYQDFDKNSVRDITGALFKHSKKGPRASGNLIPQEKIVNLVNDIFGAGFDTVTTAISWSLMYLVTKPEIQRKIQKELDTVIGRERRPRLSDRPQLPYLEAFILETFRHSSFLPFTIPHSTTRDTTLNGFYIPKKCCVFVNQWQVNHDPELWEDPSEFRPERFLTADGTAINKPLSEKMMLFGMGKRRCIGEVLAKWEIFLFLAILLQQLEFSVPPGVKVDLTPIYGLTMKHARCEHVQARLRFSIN", "assay": "Inhibition of human microsomal CYP1A2 expressed in baculovirus infected insect cells using luciferin-1A2 as substrate preincubated with enzyme-substrate mixture for 30 mins followed by further incubation with NADPH for 30 mins by CYP450 luciferase Glo assay", "format": "ADME"}, "[4]": {"assay": "Half life in C57BL/6 mouse at 2 mg/kg, iv or 5 mg/kg, po administered as single dose measured up to 24 hrs by LC-MS/MS analysis", "format": "ADME, organism-based", "conditions": "in vivo"}, "[5]": {"system": "Human immunodeficiency virus 1", "assay": "(§1) Ratio of IC50 for PI-resistant HIV1 11808 Nucleocapsid protein (11 to 55 residues) using Alexa488-5'-cTAR-3'-Dabcyl oligonucleotide as substrate to IC50 for HIV1 Nucleocapsid protein (11 to 55 residues) assessed as reduction in NC-induced cTAR DNA destabilization by measuring intrinsic fluorescence using Alexa488-5'-cTAR-3'-Dabcyl oligonucleotide as substrate at 20 degree C incubated for 15 mins by fluorescence assay"}, "[6]": {"target": "Cytochrome P450 2D6 (Homo sapiens, UniProt P10635)", "sequence (P10635 whole entry)": "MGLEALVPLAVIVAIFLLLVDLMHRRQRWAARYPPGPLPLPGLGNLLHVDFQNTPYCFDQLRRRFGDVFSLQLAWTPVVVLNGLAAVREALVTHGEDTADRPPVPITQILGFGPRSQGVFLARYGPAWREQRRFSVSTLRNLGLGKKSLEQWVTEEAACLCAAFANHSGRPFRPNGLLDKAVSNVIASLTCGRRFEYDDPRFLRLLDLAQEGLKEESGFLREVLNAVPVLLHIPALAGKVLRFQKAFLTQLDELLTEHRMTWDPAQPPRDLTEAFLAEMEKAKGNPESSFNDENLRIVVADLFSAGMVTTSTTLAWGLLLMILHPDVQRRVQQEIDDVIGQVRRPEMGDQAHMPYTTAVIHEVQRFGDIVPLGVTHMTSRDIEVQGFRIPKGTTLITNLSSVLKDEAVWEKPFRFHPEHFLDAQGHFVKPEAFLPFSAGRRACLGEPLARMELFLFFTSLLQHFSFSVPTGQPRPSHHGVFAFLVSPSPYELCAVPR", "assay": "Inhibition of human microsomal CYP2D6 expressed in baculovirus infected insect cells using luciferin-ME as substrate preincubated with enzyme/substrate mixture for 30 mins followed by further incubation with NADPH for 30 mins by CYP450 luciferase Glo assay", "format": "ADME"}, "[7]": {"system": "Human immunodeficiency virus 1", "assay": "Antiviral activity against NNRTI-resistant HIV1 12231", "format": "functional, organism-based", "conditions": "Human immunodeficiency virus 1, 12231"}, "[8]": {"assay": "Cytotoxicity against phytohemagglutinin and interleukin-2-stimulated human PBMC cells assessed as reduction in cell viability measured after 7 days by MTS assay", "format": "cell-based"}, "[9]": {"target": "Voltage-gated inwardly rectifying potassium channel KCNH2 (Homo sapiens, UniProt Q12809)", "sequence (Q12809 whole entry)": "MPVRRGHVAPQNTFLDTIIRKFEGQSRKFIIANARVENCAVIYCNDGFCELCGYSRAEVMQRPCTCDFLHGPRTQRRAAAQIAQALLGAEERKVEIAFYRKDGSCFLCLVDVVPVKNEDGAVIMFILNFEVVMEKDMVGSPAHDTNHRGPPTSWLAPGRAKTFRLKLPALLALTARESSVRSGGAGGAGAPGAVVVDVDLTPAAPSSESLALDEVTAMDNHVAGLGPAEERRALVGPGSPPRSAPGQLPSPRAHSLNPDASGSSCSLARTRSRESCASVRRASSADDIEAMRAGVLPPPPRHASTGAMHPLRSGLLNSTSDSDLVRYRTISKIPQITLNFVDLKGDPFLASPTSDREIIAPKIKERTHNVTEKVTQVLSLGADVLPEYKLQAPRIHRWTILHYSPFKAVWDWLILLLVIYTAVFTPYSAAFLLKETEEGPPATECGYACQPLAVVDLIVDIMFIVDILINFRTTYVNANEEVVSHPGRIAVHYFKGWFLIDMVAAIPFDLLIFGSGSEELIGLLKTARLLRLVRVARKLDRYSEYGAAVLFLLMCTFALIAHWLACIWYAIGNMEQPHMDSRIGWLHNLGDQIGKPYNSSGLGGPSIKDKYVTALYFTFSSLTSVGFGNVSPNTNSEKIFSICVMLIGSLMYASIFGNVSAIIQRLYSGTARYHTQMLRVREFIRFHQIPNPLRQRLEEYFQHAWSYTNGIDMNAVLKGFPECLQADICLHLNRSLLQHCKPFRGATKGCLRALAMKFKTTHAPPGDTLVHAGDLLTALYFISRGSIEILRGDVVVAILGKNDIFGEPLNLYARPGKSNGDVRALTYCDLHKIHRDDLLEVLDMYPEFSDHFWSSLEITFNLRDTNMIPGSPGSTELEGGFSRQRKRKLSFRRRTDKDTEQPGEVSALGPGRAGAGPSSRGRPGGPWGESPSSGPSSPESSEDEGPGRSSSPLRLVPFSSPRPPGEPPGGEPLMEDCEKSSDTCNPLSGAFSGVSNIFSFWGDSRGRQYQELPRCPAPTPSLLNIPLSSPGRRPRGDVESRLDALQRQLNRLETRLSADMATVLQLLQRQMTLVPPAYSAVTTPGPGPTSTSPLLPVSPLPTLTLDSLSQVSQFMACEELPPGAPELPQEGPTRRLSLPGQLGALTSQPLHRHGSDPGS", "assay": "Displacement of Tracer Red from human ERG measured after 4 hrs by fluorescence polarization assay"}, "[10]": {"assay": "Half life in mouse plasma at 3 uM by LC-MS/MS analysis", "format": "ADME, cell-free"}, "[11]": {"system": "Human immunodeficiency virus 1", "assay": "as §1, with “NRTI-resistant” for “PI-resistant”, “7401” for “11808”"}, "[12]": {"assay": "Half life in mouse hepatocytes at 3 uM by LC-MS/MS analysis", "format": "ADME, cell-based, Hepatocyte"}, "[13]": {"target": "Cytochrome P450 3A4 (Homo sapiens, UniProt P08684)", "sequence (P08684 whole entry)": "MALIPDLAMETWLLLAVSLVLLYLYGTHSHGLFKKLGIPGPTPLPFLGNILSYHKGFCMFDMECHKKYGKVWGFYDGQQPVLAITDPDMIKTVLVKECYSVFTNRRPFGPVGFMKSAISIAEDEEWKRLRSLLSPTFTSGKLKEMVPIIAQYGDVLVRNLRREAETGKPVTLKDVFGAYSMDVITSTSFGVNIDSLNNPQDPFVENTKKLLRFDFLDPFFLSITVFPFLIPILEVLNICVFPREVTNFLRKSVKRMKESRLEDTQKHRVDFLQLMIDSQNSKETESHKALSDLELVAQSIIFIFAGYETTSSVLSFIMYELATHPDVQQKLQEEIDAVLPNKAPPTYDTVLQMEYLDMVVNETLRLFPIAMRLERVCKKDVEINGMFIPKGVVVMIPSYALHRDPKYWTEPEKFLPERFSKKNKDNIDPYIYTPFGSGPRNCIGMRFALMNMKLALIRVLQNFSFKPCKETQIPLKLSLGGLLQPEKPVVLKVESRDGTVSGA", "assay": "Inhibition of human microsomal CYP3A4 expressed in baculovirus infected insect cells using luciferin-IPA as substrate preincubated with enzyme/substrate mixture for 30 mins followed by further incubation with NADPH for 30 mins by CYP450 luciferase Glo assay", "format": "ADME"}, "[14]": {"target": "Human immunodeficiency virus type 1 integrase (Human immunodeficiency virus 1) (UniProt Q7ZJM1)", "sequence (Q7ZJM1 as listed by the source)": "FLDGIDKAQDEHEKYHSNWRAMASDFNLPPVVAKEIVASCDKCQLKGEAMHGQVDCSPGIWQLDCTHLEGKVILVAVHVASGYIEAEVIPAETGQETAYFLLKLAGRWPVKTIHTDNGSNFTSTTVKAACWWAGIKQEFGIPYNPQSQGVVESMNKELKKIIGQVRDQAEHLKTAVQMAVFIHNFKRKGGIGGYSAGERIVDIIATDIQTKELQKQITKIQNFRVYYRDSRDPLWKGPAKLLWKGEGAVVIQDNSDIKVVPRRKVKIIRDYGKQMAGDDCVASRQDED", "assay": "Inhibition of wild type recombinant HIV1 His6-tagged integrase expressed in Escherichia coli BL21 using 18 nucleotide 3'-biotin labeled DNA acceptor as substrate upto 10 uM preincubated for 1 hr followed by substrate addition and further incubated for 90 mins in presence of recombinant LEDGF/p75 by HTRF assay"}, "[15]": {"system": "Human immunodeficiency virus 1", "assay": "as §1, with “NNRTI-resistant” for “PI-resistant”, “12231” for “11808”"}, "[16]": {"system": "Human immunodeficiency virus 1", "assay": "Antiviral activity against PI-resistant HIV1 11808", "format": "functional, organism-based", "conditions": "Human immunodeficiency virus 1, 11808"}, "[17]": {"assay": "Cytotoxicity against human HeLa cells assessed as reduction in cell viability", "format": "cell-based"}, "[18]": {"assay": "(§2) Selectivity index, ratio of CC50 for human HeLa cells assessed as reduction in cell viability to EC50 for wild-type HIV1 NL4-3 infected in human TZM-bl cells infected with supernatants from virus-infected human MT2 cells treated with compound for 48 to 72 hrs assessed as reduction in viral replication after 2 days by bright Glo-luciferase reporter gene assay based BiCycle assay", "format": "toxicity", "conditions": "read-out: Ratio CC50/EC50", "procedure,_shortened": "(§3)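 Selectivity index is CC50 from the respective cytotoxicity assay (HeLa or PBMC) divided by EC50 from the two-round MT-2/TZM-bl NL4-3 assay.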"}, "[19]": {"system": "Human immunodeficiency virus 1", "assay": "Antiviral activity against NRTI-resistant HIV1 7401", "format": "functional, organism-based", "conditions": "Human immunodeficiency virus 1, 7401"}, "[20]": {"system": "Human immunodeficiency virus 1", "assay": "as §1, with “INI-resistant” for “PI-resistant”, “11845” for “11808”"}, "[21]": {"assay": "Inhibition of HIV1 Nucleocapsid protein (11 to 55 residues) assessed as reduction in NC-induced cTAR DNA destabilization by measuring intrinsic fluorescence using Alexa488-5'-cTAR-3'-Dabcyl oligonucleotide as substrate at 20 degree C incubated for 15 mins by fluorescence assay", "set-up": "species or system Human immunodeficiency virus 1", "conditions": "read-out: IC50", "procedure,_shortened": "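Fluorescence NC-inhibition assay following destabilisation of cTAR DNA, the complement of the HIV-1 transactivation response element, dual-labelled with Alexa488 dye and Dabcyl quencher. NC protein at 1 μM, so the lowest measurable IC50 is 0.5 μM.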"}, "[22]": {"system": "Human immunodeficiency virus 1", "assay": "as §2, with “Antiviral activity against” for “Selectivity index, ratio of CC50 for human HeLa cells assessed as reduction in cell viability to EC50 for”", "format": "functional, organism-based", "conditions": "Human immunodeficiency virus 1, NL4-3, TZM", "procedure,_shortened": "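Two-round cell assay over the full replication cycle: MT-2 T cells are infected with wild-type reference strain NL4-3 in the first round, and reporter TZM-bl cells are infected in the second round. Values are given as mean ± deviation.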"}, "[23]": {"assay": "Clearance in C57BL/6 mouse at 2 mg/kg, iv or 5 mg/kg, po administered as single dose measured up to 24 hrs by LC-MS/MS analysis", "format": "ADME, organism-based", "conditions": "in vivo"}, "[24]": {"assay": "Oral bioavailability in C57BL/6 mouse at 5 mg/kg administered as single dose measured up to 24 hrs by LC-MS/MS analysis", "format": "ADME, organism-based", "conditions": "in vivo", "procedure,_shortened": "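C57BL/6 mice were dosed 5 mg/kg orally, with a 2 mg/kg iv reference arm. Plasma was sampled at eight time points up to 24 h.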"}, "[25]": {"system": "Human immunodeficiency virus 1", "assay": "Antiviral activity against INI-resistant HIV1 11845", "format": "functional, organism-based", "conditions": "Human immunodeficiency virus 1, 11845"}, "[26]": {"assay": "Half life in human hepatocytes at 3 uM by LC-MS/MS analysis", "format": "ADME, cell-based, Hepatocyte"}, "[27]": {"assay": "Selectivity index, ratio of CC50 for human PBMC cells stimulated with phytohemagglutinin and interleukin-2 assessed as reduction in cell viability measured after 7 days by MTS assay to EC50 for wild-type HIV1 NL4-3 infected in human TZM-bl cells infected with supernatants from virus-infected human MT2 cells treated with compound for 48 to 72 hrs assessed as reduction in viral replication after 2 days by bright Glo-luciferase reporter gene assay based BiCycle assay", "format": "toxicity", "conditions": "read-out: Ratio CC50/EC50", "procedure,_shortened": "as §3"}}, "note": "Active and inactive are the calls of the source. The calls are words filed in the database; no cut-off is given here.", "data": [{"smiles": "COc1ccnc(-c2nc(O)c(O)c(C(=O)N[C@H](C)C3CCCCC3)n2)c1", "values": [{"measurement": "half-life at 3 µM", "setting": "[1]", "value": "> 6", "unit": "h"}, {"measurement": "Vd", "setting": "[2]", "value": 0.8, "unit": "L/kg"}, {"measurement": "IC50", "setting": "[3]", "value": "> 30000", "unit": "nM"}, {"measurement": "half-life", "setting": "[4]", "value": 1.4, "unit": "h"}, {"measurement": "Ratio IC50", "setting": "[5]", "value": 1.4}, {"measurement": "IC50", "setting": "[6]", "value": "> 30000", "unit": "nM"}, {"measurement": "EC50", "setting": "[7]", "value": 110, "unit": "nM"}, {"measurement": "CC50 at 168 h", "setting": "[8]", "value": 2700, "unit": "nM"}, {"measurement": "IC50", "setting": "[9]", "value": "> 30000", "unit": "nM"}, {"measurement": "half-life at 3 µM", "setting": "[10]", "value": "> 24", "unit": "h"}, {"measurement": "Ratio IC50", "setting": "[11]", "value": 0.8}, {"measurement": "half-life at 3 µM", "setting": "[12]", "value": 1.9, "unit": "h"}, {"measurement": "IC50", "setting": "[13]", "value": "> 30000", "unit": "nM"}, {"measurement": "inhibition", "setting": "[14]", "value": "inactive"}, {"measurement": "Ratio IC50", "setting": "[15]", "value": 2.8}, {"measurement": "EC50", "setting": "[16]", "value": 56, "unit": "nM"}, {"measurement": "CC50", "setting": "[17]", "value": 3000, "unit": "nM"}, {"measurement": "selectivity ratio", "setting": "[18]", "value": 75}, {"measurement": "EC50", "setting": "[19]", "value": 31, "unit": "nM"}, {"measurement": "Ratio IC50", "setting": "[20]", "value": 2.3}, {"measurement": "IC50", "setting": "[21]", "value": 22000, "unit": "nM"}, {"measurement": "EC50", "setting": "[22]", "value": 40, "unit": "nM"}, {"measurement": "clearance", "setting": "[23]", "value": 33.1, "unit": "mL/min/kg"}, {"measurement": "bioavailability", "setting": "[24]", "value": 25, "unit": "%"}, {"measurement": "EC50", "setting": "[25]", "value": 90, "unit": "nM"}, {"measurement": "half-life at 3 µM", "setting": "[26]", "value": "> 4", "unit": "h"}, {"measurement": "selectivity ratio at 7 days", "setting": "[27]", "value": 75}]}]}
